{"source": "paper PMC3793015", "about": "(Journal of agricultural and food chemistry, 2013)", "key": {"[1]": {"system": "TNF-α secretion by HepG2 cells", "experiment": "TNF-α secretion", "assay_type": "cell-based, human", "procedure,_shortened": "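HepG2 monolayers, 2 days post-confluence, were pretreated with compound (DMSO stock into 10% FBS medium) and then stimulated with phorbol 12-myristate 13-acetate. Secreted TNF-α was quantified by ELISA in activated and nonactivated cultures.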"}, "[2]": {"system": "IL-8 secretion by colonic HT-29 cells", "experiment": "IL-8 secretion", "assay_type": "cell-based, human", "procedure,_shortened": "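HT-29 monolayers, 2 days post-confluence, were pretreated with compound delivered in Tween 40 micelles. Activation used LPS from E. coli O111:B4. IL-8 secreted into the medium was quantified by ELISA, in both activated and nonactivated cultures.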"}, "[3]": {"system": "MDM", "experiment": "Cytotoxicity of α-MG", "assay_type": "cell-based, human", "conditions": "read-out: IC50 (cytotoxicity), 24 h, 10% FBS delivery", "procedure,_shortened": "(§1)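 Cytotoxicity was judged by phase-contrast morphology and MTT reduction to formazan after exposure to increasing compound concentrations. Exposure was 24 h for RAW 264.7, MDM, HepG2 and HT-29, 8 h for PMA-differentiated THP-1, and 4 h for differentiated Caco-2. Delivery was DMSO into 10% FBS medium for RAW 264.7, THP-1 and HepG2; FBS-complexed compound at 10% FBS in RPMI 1640 for MDM; Tween 40 micelles for Caco-2 and HT-29.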"}, "[4]": {"system": "HT-29", "experiment": "Cytotoxicity of α-MG", "assay_type": "cell-based, human", "conditions": "read-out: IC50 (cytotoxicity); HT-29, 24 h, Tween 40 delivery", "procedure,_shortened": "as §1"}, "[5]": {"system": "Caco-2 cells", "experiment": "Cellular uptake, metabolism and transport of α-MG on Transwell inserts", "assay_type": "in vitro ADME, human", "procedure,_shortened": "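Caco-2 cells were differentiated 21–25 days post-confluence on Transwell inserts. Compound (12 μM) in Tween 40 micelles was added apically for 24 h. Activated cultures had 5 ng/mL IL-1β for 4 h, then a PBS wash. Apical medium, basolateral medium and cell monolayer were collected separately and analysed by RP-HPLC for free and conjugated xanthones. Amounts are % of initial compound; mean ± SD, n ≥ 5.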"}, "[6]": {"system": "THP-1", "experiment": "Cytotoxicity of α-MG", "assay_type": "cell-based, human", "conditions": "read-out: IC50 (cytotoxicity); THP-1, 8 h, 10% FBS delivery", "procedure,_shortened": "as §1"}, "[7]": {"system": "HepG2", "experiment": "Cytotoxicity of α-MG", "assay_type": "cell-based, human", "conditions": "read-out: IC50 (cytotoxicity); HepG2, 24 h, 10% FBS delivery", "procedure,_shortened": "as §1"}, "[8]": {"system": "LPS-induced production of NO in RAW 264.7 cells", "experiment": "LPS-induced production of NO", "assay_type": "cell-based, murine", "conditions": "RAW 264.7, data not shown", "procedure,_shortened": "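RAW 264.7 cells, 2 days post-confluence, were pretreated 2 h with compound (DMSO stock into 10% FBS medium). They were then stimulated 16 h with 5 ng/mL E. coli O111:B4 LPS. NO production was estimated as medium nitrite by the Griess reaction.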"}, "[9]": {"system": "RAW 264.7", "experiment": "Cytotoxicity of α-MG", "assay_type": "cell-based, murine", "conditions": "read-out: IC50 (cytotoxicity); RAW 264.7, 24 h, 10% FBS delivery", "procedure,_shortened": "as §1"}, "[10]": {"system": "IL-8 secretion by macrophage-like THP-1 cells", "experiment": "IL-8 secretion", "assay_type": "cell-based, human", "procedure,_shortened": "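THP-1 cells, differentiated with 100 nM PMA for 48 h, were pretreated with compound added as a DMSO stock to 10% FBS medium, then stimulated with E. coli O111:B4 LPS. Supernatant IL-8 was measured by ELISA in LPS-treated and unstimulated cultures.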"}, "[11]": {"system": "HepG2 cells", "experiment": "Cellular uptake and metabolism of α-MG", "assay_type": "in vitro ADME, human", "procedure,_shortened": "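HepG2 monolayers, 2 days post-confluence, received 9.0 μM compound as a DMSO stock added to 10% FBS medium for 24 h. Activated cultures had 10 ng/mL TNF-α for 4 h and a PBS wash first. Medium and cells were collected separately, extracted and analysed by RP-HPLC for free and glucuronidated/sulfated xanthones. Quantification used retention time, UV spectrum and five-point standard curves, as % of initial amount; mean ± SD, n ≥ 5.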"}, "[12]": {"system": "HT-29 cells", "experiment": "Cellular uptake and metabolism of α-MG", "assay_type": "in vitro ADME, human", "procedure,_shortened": "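HT-29 monolayers, 2 days post-confluence, given 8.5 μM compound in Tween 40 micelles in medium for 24 h. Activated cultures had 800 ng/mL LPS for 4 h, then a PBS wash, before compound. Spent medium and cells were collected separately, extracted and analysed by RP-HPLC, including glucuronide/sulfate conjugates. Xanthones were identified by retention time and UV spectrum and quantified against five-point mangostin standard curves. Results are given as % of initial compound; mean ± SD, n ≥ 5.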"}, "[13]": {"system": "TNF-α secretion by MDM cells", "experiment": "TNF-α secretion", "assay_type": "cell-based, human", "procedure,_shortened": "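Primary macrophages came from buffy-coat monocytes (Ficoll, clumping), differentiated 6 days with 50 ng/mL M-CSF (97% pure by CD14/CD11b). Compound was delivered in FBS at 10% FBS in RPMI 1640. Cells were then stimulated with E. coli O111:B4 LPS or left unstimulated. Secreted TNF-α was quantified by ELISA.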"}, "[14]": {"conditions": "24 h after addition of α-MG, control cultures, nd: not detected"}, "[15]": {"conditions": "Caco-2 Transwell, 12 μM apical, 24 h"}}, "note": "pIC50: −log10 of the molar value."}
{"smiles": "COc1c(O)cc2oc3cc(O)c(CC=C(C)C)c(O)c3c(=O)c2c1CC=C(C)C", "note": "[α-MG, α-mangostin]", "values": [{"measurement": "attenuation of TNF-α secretion", "setting": "[1]; PMA-activated HepG2, 7 μM pretreatment 16 h, PMA 50 ng/mL 4 h", "result": 22, "unit": "%"}, {"measurement": "effect on secretion of TNF-α", "setting": "[1]; nonactivated HepG2 cultures", "result": "not altered"}, {"measurement": "inhibition of IL-8 chemokine secretion", "setting": "[2]; activated HT-29, 10 μM pretreatment 1 h, LPS 100 ng/mL 16 h", "result": "30–40%"}, {"measurement": "effect on basal secretion of IL-8", "setting": "[2]; nonactivated HT-29 cultures", "result": "more than doubled"}, {"measurement": "pIC50", "setting": "[3]", "result": "< 4.92"}, {"measurement": "pIC50", "setting": "[4]", "result": 3.74}, {"measurement": "xanthone in media, Caco-2", "setting": "[5]; 0 h, amount of α-MG at start", "result": "20741 ± 261", "unit": "pmol/dish"}, {"measurement": "intracellular profile table, α-MG at 0 h, Caco-2", "setting": "[5]; 0 h, control cultures", "result": "20741 ± 261", "unit": "pmol/dish"}, {"measurement": "intracellular xanthone, Caco-2", "setting": "[5]; [14]", "result": "3000 ± 551", "unit": "pmol/dish"}, {"measurement": "ratio of free to conjugated xanthones in apical medium, activated vs control", "setting": "[5]; Caco-2, 5 ng/mL IL-1β, 24 h, p < 0.05", "result": "increased"}, {"measurement": "recovery of xanthones, of α-MG added", "setting": "[5]; Caco-2, 24 h", "result": "approximately 65%"}, {"measurement": "amount of xanthones and ratio of conjugated to free xanthones transported into basolateral compartment", "setting": "[5]; Caco-2, treatment with IL-1β vs control, p < 0.05", "result": "increased"}, {"measurement": "conjugated xanthones in basolateral medium", "setting": "[5]; [15]", "result": "1.7 ± 0.3", "unit": "%"}, {"measurement": "conjugated xanthones in cells", "setting": "[5]; [15]", "result": "10 ± 3", "unit": "%"}, {"measurement": "conjugates in apical medium", "setting": "[5]; [15]", "result": "11 ± 2", "unit": "%"}, {"measurement": "free xanthones in apical medium", "setting": "[5]; [15]", "result": "35 ± 1", "unit": "%"}, {"measurement": "free xanthones in basolateral medium", "setting": "[5]; [15]", "result": "0.8 ± 0.1", "unit": "%"}, {"measurement": "free xanthones in cells", "setting": "[5]; [15]", "result": "6 ± 0.6", "unit": "%"}, {"measurement": "xanthones in apical medium (total), of initial α-mangostin", "setting": "[5]; [15]", "result": "47 ± 3", "unit": "%"}, {"measurement": "xanthones in basolateral medium (total), of initial α-mangostin", "setting": "[5]; [15]", "result": "3 ± 0.3", "unit": "%"}, {"measurement": "xanthones in cells (total), of initial α-mangostin", "setting": "[5]; [15]", "result": "16 ± 3", "unit": "%"}, {"measurement": "intracellular ratio of free to conjugated xanthones, activated vs control", "setting": "[5]; Caco-2 cells, 5 ng/mL IL-1β 4 h before α-MG, 24 h, p < 0.05", "result": "increased"}, {"measurement": "pIC50", "setting": "[6]", "result": 4.64}, {"measurement": "pIC50", "setting": "[7]", "result": 4.60}, {"measurement": "inhibition of LPS-induced production of NO", "setting": "[8]; 1 μM", "result": 50, "unit": "%"}, {"measurement": "inhibition of LPS-induced production of NO", "setting": "[8]; 3 μM", "result": 61, "unit": "%"}, {"measurement": "inhibition of LPS-induced production of NO", "setting": "[8]; 10 μM", "result": 78, "unit": "%"}, {"measurement": "pIC50", "setting": "[9]", "result": 4.64}, {"measurement": "inhibition of IL-8 chemokine secretion", "setting": "[10]; activated THP-1, 10 μM pretreatment 4 h, LPS 0.1 ng/mL 4 h", "result": "30–40%"}, {"measurement": "effect on secretion of IL-8", "setting": "[10]; nonactivated THP-1 cultures", "result": "not altered"}, {"measurement": "xanthone in media, HepG2", "setting": "[11]; 0 h, amount of α-MG at start", "result": "17834 ± 115", "unit": "pmol/dish"}, {"measurement": "intracellular profile table, α-MG at 0 h, HepG2", "setting": "[11]; 0 h, control cultures", "result": "17834 ± 115", "unit": "pmol/dish"}, {"measurement": "intracellular xanthone, HepG2", "setting": "[11]; [14]", "result": "9344 ± 298", "unit": "pmol/dish"}, {"measurement": "intracellular ratio of free to conjugated xanthones, activated vs control", "setting": "[11]; HepG2, 10 ng/mL TNF-α 4 h before α-MG, 24 h, p < 0.05", "result": "increased"}, {"measurement": "free xanthones in spent medium, of initial α-MG", "setting": "[11]; HepG2, 9.0 μM, 24 h, control", "result": "36 ± 2", "unit": "%"}, {"measurement": "free α-MG in cells, of total", "setting": "[11]; HepG2, 9.0 μM, 24 h, control", "result": "27 ± 3", "unit": "%"}, {"measurement": "glucuronidated/sulfated conjugates of α-MG in cells, of total", "setting": "[11]; HepG2, 9.0 μM, 24 h, control", "result": "29 ± 3", "unit": "%"}, {"measurement": "recovery of α-MG equivalents added", "setting": "[11]; HepG2, 24 h", "result": "91 ± 4", "unit": "%"}, {"measurement": "xanthone in media, HT-29", "setting": "[12]; 0 h, amount of α-MG at start", "result": "16517 ± 373"}, {"measurement": "intracellular profile table, α-MG at 0 h, HT-29", "setting": "[12]; 0 h, control cultures", "result": "16517 ± 373"}, {"measurement": "intracellular xanthone, HT-29", "setting": "[12]; [14]", "result": "807 ± 178"}, {"measurement": "ratio of free to conjugated xanthones in medium, activated vs control", "setting": "[12]; HT-29, 800 ng/mL LPS 4 h before α-MG, 24 h, p < 0.05", "result": "increased"}, {"measurement": "free xanthones in medium, of initial α-MG", "setting": "[12]; HT-29, 8.5 μM, 24 h, control", "result": "7 ± 2", "unit": "%"}, {"measurement": "nonconjugated xanthones in cells", "setting": "[12]; HT-29, 8.5 μM, 24 h, control", "result": "only traces"}, {"measurement": "phase II conjugates in cells, of α-MG added", "setting": "[12]; HT-29, 8.5 μM, 24 h, control", "result": "5 ± 1", "unit": "%"}, {"measurement": "phase II conjugates in medium, of α-MG added", "setting": "[12]; HT-29, 8.5 μM, 24 h, control", "result": "42 ± 3", "unit": "%"}, {"measurement": "recovery of α-MG", "setting": "[12]; HT-29, 24 h incubation", "result": "54 ± 4", "unit": "%"}, {"measurement": "TNF-α secretion in absence vs presence of α-MG", "setting": "[13]; 0.7 μM, LPS-treated MDM, p > 0.05, data not shown", "result": "similar"}, {"measurement": "effect on TNF-α secretion", "setting": "[13]; 0.7 μM, nonactivated MDM, p < 0.05, data not shown", "result": "increased"}, {"measurement": "increase of LPS-stimulated secretion of TNF-α", "setting": "[13]; MDM, 4.5 μM pretreatment 4 h, LPS 100 ng/mL 10 h", "result": "more than 50%"}, {"measurement": "effect on basal secretion of TNF-α", "setting": "[13]; nonactivated MDM cultures", "result": "more than doubled"}]}
